According to ChEMBL document CHEMBL5608261, “Pharmacophore Establishment and Optimization of Saturated 1,6-Naphthyridine-Fused Quinazolinones that Inhibit Meningoencephalitis-Causing Naegleria fowleri” (J Med Chem, 2024):

Experiments:
[1] = Selectivity index, ratio of CC50 for cytotoxicity against human SH-SY5Y cells to EC50 for anti-amoebic activity against Naegleria fowleri Nf69 (ATCC 30215) assessed as inhibition of amoeba growth; assay type: toxicity, cell-based; settings: for selectivity ratio: SH-SY5Y cells, read-out: Ratio CC50/EC50
Naegleria fowleri = experiment: Anti-ameobic activity against Naegleria fowleri Nf69 (ATCC 30215) trophozoites assessed as inhibition of amoeba growth incubated for 48 hrs by CellTiter-Glo assay; assay type: functional, organism-based
Procedure, shortened: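 Axenic Nf69 trophozoites were seeded at 1 × 10^4 cells/mL in Nelson's complete medium with 10% heat-inactivated FBS. Compound was added at 20 to 0.375 μM (lower ranges for very potent compounds), with vehicle controls, for 48 h at 37 °C and 5% CO2. CellTiter-Glo luminescence gave % growth inhibition versus controls, and triplicate means were fitted to dose–response curves for EC50.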

SH-SY5Y = experiment: Cytotoxicity against human SH-SY5Y cells assessed as reduction in cell viability incubated for 72 hrs by CellTiter-Glo assay; assay type: toxicity, cell-based; settings: sh-sy5y, 72 h
Procedure, shortened: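 SH-SY5Y cells at 2000 per well attached overnight at 37 °C. Compound from 20 mM DMSO stocks was added in triplicate as a dose series starting at 20 μM, with doxorubicin as positive control.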

[2] = Naegleria fowleri, Nf69 (ATCC 30215), 48 h

COc1cc2nc3n(c(=O)c2cc1Cl)CC[C@@H]1[C@@H]3CCCN1CC(C)C
Ratio CC50/EC50 [1]: > 32.3 | EC50 (Naegleria fowleri): 0.62 µM | CC50 (SH-SY5Y): > 20 µM

CN1CCC[C@H]2c3nc4ccc(C(F)(F)F)cc4c(=O)n3CC[C@@H]21
selectivity ratio [1]: > 4.7 | EC50 (Naegleria fowleri; [2]): 4.3 µM

CN1CCC[C@H]2c3nc4ccc(Cl)cc4c(=O)n3CC[C@@H]21
selectivity ratio [1]: > 5 | EC50 (Naegleria fowleri; [2]): 4 µM

CN1CCC[C@H]2c3nc4cc(Cl)c(Cl)cc4c(=O)n3CC[C@@H]21
selectivity ratio [1]: > 7.7 | EC50 (Naegleria fowleri; [2]): 2.6 µM

COc1cc2nc3n(c(=O)c2cc1Cl)CC[C@@H]1[C@@H]3CCCN1CC(C)C (racemic)
Ratio CC50/EC50 [1]: 10.6 | EC50 (Naegleria fowleri): 0.17 µM | CC50 (SH-SY5Y): 1.8 µM

Cc1ccc2nc3n(c(=O)c2c1)CC[C@@H]1[C@@H]3CCCN1C (racemic)
EC50 (Naegleria fowleri; [2]): 3.1 µM

Cc1cccc2nc3n(c(=O)c12)CC[C@@H]1[C@@H]3CCCN1C (racemic)
EC50 (Naegleria fowleri; [2]): > 10 µM | CC50 (SH-SY5Y): > 20 µM

CN1CCC[C@H]2c3nc4cccc(Cl)c4c(=O)n3CC[C@H]21 (racemic)
EC50 (Naegleria fowleri; [2]): > 10 µM

CN1CCC[C@H]2c3nc4cc(Cl)c(C(F)(F)F)cc4c(=O)n3CC[C@H]21 (racemic)
EC50 (Naegleria fowleri; [2]): 0.27 µM | CC50 (SH-SY5Y): > 20 µM

CN(C)CC(=O)N1CCC[C@@H]2c3nc4cc(Cl)c(Cl)cc4c(=O)n3CC[C@H]21 (racemic)
EC50 (Naegleria fowleri; [2]): 0.72 µM | CC50 (SH-SY5Y): > 20 µM

O=C(N1CCOCC1)N1CCC[C@@H]2c3nc4cc(Cl)c(Cl)cc4c(=O)n3CC[C@H]21 (racemic)
EC50 (Naegleria fowleri; [2]): > 10 µM | CC50 (SH-SY5Y): > 20 µM

COc1cc2nc3n(c(=O)c2cc1Cl)CC[C@@H]1[C@@H]3CCCN1C (racemic)
EC50 (Naegleria fowleri; [2]): 0.43 µM | CC50 (SH-SY5Y): > 20 µM

O=c1c2cc(Cl)c(Cl)cc2nc2n1CC[C@@H]1[C@@H]2CCCN1Cc1cnccn1 (racemic)
EC50 (Naegleria fowleri; [2]): 0.05 µM | CC50 (SH-SY5Y): > 20 µM

O=C(C1CCOCC1)N1CCC[C@@H]2c3nc4cc(Cl)c(Cl)cc4c(=O)n3CC[C@H]21 (racemic)
EC50 (Naegleria fowleri; [2]): > 10 µM | CC50 (SH-SY5Y): > 20 µM

CN1CCC[C@@H]2c3nc4cc(F)ccc4c(=O)n3CC[C@H]21 (racemic)
EC50 (Naegleria fowleri; [2]): > 10 µM | CC50 (SH-SY5Y): > 20 µM

COc1ccc2c(=O)n3c(nc2c1)[C@@H]1CCCN(C)[C@@H]1CC3 (racemic)
EC50 (Naegleria fowleri; [2]): 1.8 µM

CN1CCC[C@H]2c3nc4cc(Cl)c(Cl)cc4c(=O)n3CC[C@H]21 (racemic)
EC50 (Naegleria fowleri; [2]): 0.26 µM

Cc1ccc2nc3n(c(=O)c2c1)CC[C@@H]1[C@H]3CCCN1C (racemic)
EC50 (Naegleria fowleri; [2]): 2.8 µM | CC50 (SH-SY5Y): > 20 µM

O=c1c2cc(Cl)c(Cl)cc2nc2n1CC[C@H]1NCCC[C@H]21 (racemic)
EC50 (Naegleria fowleri; [2]): 1.6 µM | CC50 (SH-SY5Y): > 20 µM

CN1CCC[C@@H]2c3nc4cc(Cl)ccc4c(=O)n3CC[C@H]21 (racemic)
EC50 (Naegleria fowleri; [2]): 6 µM | CC50 (SH-SY5Y): > 20 µM

COc1cc(Cl)cc2c(=O)n3c(nc12)[C@H]1CCCN(C)[C@@H]1CC3 (racemic)
EC50 (Naegleria fowleri; [2]): > 10 µM | CC50 (SH-SY5Y): > 20 µM

COc1cc2nc3n(c(=O)c2cc1C#N)CC[C@@H]1[C@@H]3CCCN1C (racemic)
EC50 (Naegleria fowleri; [2]): 3.8 µM | CC50 (SH-SY5Y): > 20 µM

O=c1c2cc(Cl)c(Cl)cc2nc2n1CC[C@@H]1[C@@H]2CCCN1Cc1ccccn1 (racemic)
EC50 (Naegleria fowleri; [2]): 2.53 µM | CC50 (SH-SY5Y): > 20 µM

COc1ccc2nc3n(c(=O)c2c1)CC[C@@H]1[C@H]3CCCN1C (racemic)
EC50 (Naegleria fowleri; [2]): > 10 µM | CC50 (SH-SY5Y): > 20 µM

CN1CCC[C@@H]2c3nc4cnccc4c(=O)n3CC[C@H]21 (racemic)
EC50 (Naegleria fowleri; [2]): > 10 µM

Cc1cccc2nc3n(c(=O)c12)CC[C@@H]1[C@H]3CCCN1C (racemic)
EC50 (Naegleria fowleri; [2]): > 10 µM

COc1ccc2nc3n(c(=O)c2c1)CC[C@@H]1[C@@H]3CCCN1C (racemic)
EC50 (Naegleria fowleri; [2]): 7.3 µM

O=c1c2cc(Cl)c(Cl)cc2nc2n1CC[C@@H]1[C@@H]2CCCN1Cc1ccncc1 (racemic)
EC50 (Naegleria fowleri; [2]): 0.48 µM | CC50 (SH-SY5Y): > 20 µM

CN1CCC[C@@H]2c3nc4cc(-c5ccccc5)c(Cl)cc4c(=O)n3CC[C@H]21 (racemic)
EC50 (Naegleria fowleri; [2]): 2.1 µM | CC50 (SH-SY5Y): 9.4 µM

COc1cc(Cl)cc2c(=O)n3c(nc12)[C@@H]1CCCN(C)[C@@H]1CC3 (racemic)
EC50 (Naegleria fowleri; [2]): > 10 µM

COc1cc2nc3n(c(=O)c2cc1Cl)CC[C@@H]1[C@H]3CCCN1C (racemic)
EC50 (Naegleria fowleri; [2]): 0.38 µM

CN1CCC[C@@H]2c3nc4cc(C(F)(F)F)ccc4c(=O)n3CC[C@H]21 (racemic)
EC50 (Naegleria fowleri; [2]): 0.99 µM

CN1CCC[C@H]2c3nc4cnccc4c(=O)n3CC[C@H]21 (racemic)
EC50 (Naegleria fowleri; [2]): > 10 µM

CN1CCC[C@H]2c3nc4cc(F)ccc4c(=O)n3CC[C@H]21 (racemic)
EC50 (Naegleria fowleri; [2]): > 10 µM

CN1CCC[C@@H]2c3nc4cccc(Cl)c4c(=O)n3CC[C@H]21 (racemic)
EC50 (Naegleria fowleri; [2]): > 10 µM | CC50 (SH-SY5Y): > 20 µM

CN1CCC[C@H]2c3nc4ccc(C#N)cc4c(=O)n3CC[C@H]21 (racemic)
EC50 (Naegleria fowleri; [2]): 2.1 µM | CC50 (SH-SY5Y): > 20 µM

CN1CCC[C@@H]2c3nc4cc(Cl)c(C(F)(F)F)cc4c(=O)n3CC[C@H]21 (racemic)
EC50 (Naegleria fowleri; [2]): 0.34 µM

O=c1c2cc(Cl)c(Cl)cc2nc2n1CC[C@@H]1[C@@H]2CCCN1Cc1ccccc1 (racemic)
EC50 (Naegleria fowleri; [2]): 0.72 µM | CC50 (SH-SY5Y): > 20 µM

CN1CCC[C@H]2c3nc4ccc(Cl)cc4c(=O)n3CC[C@H]21 (racemic)
EC50 (Naegleria fowleri; [2]): 2.2 µM

CN1CCC[C@@H]2c3nc4ccc(C#N)cc4c(=O)n3CC[C@H]21 (racemic)
EC50 (Naegleria fowleri; [2]): 0.67 µM

CN(C)C(=O)CN1CCC[C@@H]2c3nc4cc(Cl)c(Cl)cc4c(=O)n3CC[C@H]21 (racemic)
EC50 (Naegleria fowleri; [2]): 0.3 µM | CC50 (SH-SY5Y): > 20 µM

CN1CCC[C@H]2c3nc4ccc(C(F)(F)F)cc4c(=O)n3CC[C@H]21 (racemic)
EC50 (Naegleria fowleri; [2]): 0.95 µM

CN1CCC[C@H]2c3nc4cc(C(F)(F)F)ccc4c(=O)n3CC[C@H]21 (racemic)
EC50 (Naegleria fowleri; [2]): 6.9 µM | CC50 (SH-SY5Y): > 20 µM

O=C(c1ccccc1)N1CCC[C@@H]2c3nc4cc(Cl)c(Cl)cc4c(=O)n3CC[C@H]21 (racemic)
EC50 (Naegleria fowleri; [2]): > 10 µM | CC50 (SH-SY5Y): > 20 µM

CN1CCC[C@@H]2c3nc4ccc(F)cc4c(=O)n3CC[C@H]21 (racemic)
EC50 (Naegleria fowleri; [2]): > 10 µM | CC50 (SH-SY5Y): > 20 µM

CN(C)CCN1CCC[C@@H]2c3nc4cc(Cl)c(Cl)cc4c(=O)n3CC[C@H]21 (racemic)
selectivity ratio [1]: 44 | EC50 (Naegleria fowleri; [2]): 0.18 µM | CC50 (SH-SY5Y): 8 µM

CN1CCC[C@@H]2c3nc4ccccc4c(=O)n3CC[C@H]21 (racemic)
EC50 (Naegleria fowleri; [2]): > 10 µM | CC50 (SH-SY5Y): > 20 µM

CN1CCC[C@H]2c3nc4cc(-c5ccccc5)c(Cl)cc4c(=O)n3CC[C@H]21 (racemic)
EC50 (Naegleria fowleri; [2]): 3.4 µM | CC50 (SH-SY5Y): > 20 µM

CN1CCC[C@H]2c3nc4ccccc4c(=O)n3CC[C@H]21 (racemic)
EC50 (Naegleria fowleri; [2]): > 10 µM

CC(C)(C)C(=O)N1CCC[C@@H]2c3nc4cc(Cl)c(Cl)cc4c(=O)n3CC[C@H]21 (racemic)
EC50 (Naegleria fowleri; [2]): > 10 µM | CC50 (SH-SY5Y): > 20 µM

CN1CCC[C@H]2c3nc4cc(Cl)ccc4c(=O)n3CC[C@H]21 (racemic)
EC50 (Naegleria fowleri; [2]): > 10 µM

COc1ccc2c(=O)n3c(nc2c1)[C@H]1CCCN(C)[C@@H]1CC3 (racemic)
EC50 (Naegleria fowleri; [2]): 1.5 µM | CC50 (SH-SY5Y): > 20 µM

CN1CCC[C@H]2c3nc4ccc(F)cc4c(=O)n3CC[C@H]21 (racemic)
EC50 (Naegleria fowleri; [2]): > 10 µM
